Source: PubChem (several laboratories)
Rin1-Abl PPI inh: human Rin1-Abl interaction inhibition; AID 588664; TR-FRET Rin1/Abl binding, biochemical; actives 0.4% (n = 360,000); inhibition, % at 7.35 µM; in the data active means inhibition above about 5%, passing the limit was not always enough
ALR H2O2 inh: human ALR oxidase inhibition via reduced H2O2; actives 3.8% (n = 290,000); purified ALR, DTT oxidation, H2O2 HRP-luminol luminescence; inhibition, % (no concentration beside the values); AID 485317;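 active means mean replicate inhibition above about 79%, with every replicate also reaching it, limit read from the data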
UBC9 SUMO inh: inhibitors of human SUMOylation (UBC9); P63279; HTRF SUMOylation assay, SAE1/SAE2 + UBC9, in vitro; inhibition, % at 35 µM; actives 0.36% (n = 290,000); AID 2006; in the data active means inhibition above about 50%, passing the limit was not always enough
RBBP9 inhibitor: inhibitors of human serine hydrolase RBBP9; recombinant RBBP9, FP-Rh probe fluorescence polarization; O75884; AID 1515; inhibition, % at 7.94 µM; actives 0.2% (n = 220,000);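 active means inhibition above the campaign mean of all tested compounds plus 3 SD, cut at about 14% in these data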
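Material: RBBP9 protein. Amount: RBBP9 at 2.5 µM in dispensed solution, before mixing. Schedule: 30 min then 45 min, 25 °C. Medium: Tris buffer pH 8.0, NaCl, Pluronic. Measured by: fluorescence polarization. Measure: percent inhibition from mP, scaled between DMSO and no-protein wells. Replication: one well per compound.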
UBC13 inh: blocks human UBC13 polyubiquitin chain formation; actives 0.47% (n = 330,000); inhibition, % at 20 µM; P61088; AID 485273; TR-FRET; in the data active means inhibition above about 45%, passing the limit was not always enough
PREPL inhibitor: inhibitors of human prolyl oligopeptidase-like enzyme PREPL; Q4J6C6; recombinant PREPL, fluorescence polarization activity-based probe; inhibition, % at 5.96 µM; actives 0.68% (n = 320,000); AID 2751; in the data active means inhibition above about 43%
Target sequence (Q4J6C6 whole entry, looked up): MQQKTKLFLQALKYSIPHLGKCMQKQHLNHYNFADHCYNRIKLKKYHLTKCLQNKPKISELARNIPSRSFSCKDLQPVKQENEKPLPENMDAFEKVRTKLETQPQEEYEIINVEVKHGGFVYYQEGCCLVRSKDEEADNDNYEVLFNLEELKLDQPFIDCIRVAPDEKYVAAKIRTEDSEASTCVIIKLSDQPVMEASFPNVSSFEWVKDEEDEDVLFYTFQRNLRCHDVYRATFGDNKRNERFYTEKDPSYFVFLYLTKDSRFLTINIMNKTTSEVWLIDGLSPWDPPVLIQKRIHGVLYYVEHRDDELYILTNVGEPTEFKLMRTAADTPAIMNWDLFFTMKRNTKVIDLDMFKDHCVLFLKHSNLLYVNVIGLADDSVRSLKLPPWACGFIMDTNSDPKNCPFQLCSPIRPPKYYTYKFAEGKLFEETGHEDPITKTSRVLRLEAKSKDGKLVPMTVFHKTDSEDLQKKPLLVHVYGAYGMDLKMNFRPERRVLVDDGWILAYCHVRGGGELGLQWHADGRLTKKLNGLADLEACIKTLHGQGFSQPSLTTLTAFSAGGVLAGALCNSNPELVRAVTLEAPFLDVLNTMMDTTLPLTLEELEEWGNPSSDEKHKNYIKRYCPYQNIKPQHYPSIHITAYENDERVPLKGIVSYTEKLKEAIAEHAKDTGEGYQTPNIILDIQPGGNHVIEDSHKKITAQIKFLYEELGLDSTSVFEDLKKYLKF
Numbers stand for hits; – = inactive; ? = inconclusive; · = no result shown. Shown are actives, neighbours in structure and some others; about 4.3% of the full set was active somewhere.

SMILES	Rin1-Abl PPI inh	ALR H2O2 inh	UBC9 SUMO inh	RBBP9 inhibitor	UBC13 inh	PREPL inhibitor
CC(C)(C)CC(=O)Nc1cc2c3c(c1)CCN3C(=O)CC2	–	–	–	·	–	–
COc1cc(C(=O)NCC(c2ccccc2)N(C)C)ccc1OCc1c(C)noc1C (centres undefined)	–	·	·	·	–	–
Cc1noc(C)c1S(=O)(=O)N(CC(=O)NCc1ccc2c(c1)OCO2)c1ccc(C(C)C)cc1	–	95	–	–	–	–
CCSc1nnc(NC(=O)CSc2nc3c(c(=O)n2CC)SC(C)C3)s1 (centres undefined)	–	–	–	–	–	–
Cc1ccc(-c2nc(=S)c3c(n2Cc2cccnc2)CC(C)(C)OC3)cc1	–	–	–	–	–	–
Oc1cccc(/C=N/c2c(-c3ccco3)nc3ccccn23)c1	–	–	–	–	–	–
O=C(Nc1ccc2snnc2c1)N1CCCCC1	–	?	–	–	–	–
O=c1c2sc3ccccc3c2[nH]c(=S)n1CCN1CCOCC1	–	95.9	–	–	–	–
O=C(O)c1cc(-c2ccc(Cl)s2)nc2ccccc12	–	93	–	–	–	–
O=C(O)c1ccc(-c2nc3ccccc3[nH]2)cc1	–	–	–	–	–	–
CCSc1ccccc1C(=O)Nc1ccc(S(=O)(=O)NC(C)=O)cc1	–	96	–	–	–	–
CCc1nnc(SCc2ccc(C(=O)OC)o2)n1N	–	97	–	–	–	–
CC(=O)Nc1cccc(OCC(=O)NC(C)c2ccc3ccccc3c2)c1 (centres undefined)	–	–	–	·	–	–
COc1cc(NS(=O)(=O)c2ccc(NC(=O)COc3ccccc3C)cc2)nc(OC)n1	–	98.8	–	–	–	–
N#Cc1c(NC(=O)C(=O)NCCCN2CCOCC2)sc2c1CCCC2	–	96	–	·	–	–
COc1cc(CN2CCC(C(=O)N3CCN(c4ccccc4F)CC3)CC2)cc(OC)c1O	–	–	–	–	–	–
CCn1cc(/C=C(\NC(=O)c2ccccc2F)C(=O)NCCCn2ccnc2)c2ccccc21	–	–	–	·	–	–
O=C(CCCn1c(=S)[nH]c2ccccc2c1=O)NC1CCCCC1	–	79.3	–	–	–	–
COc1ccc(NC2CCCN(C(=O)CCCN3CCCCC3=O)C2)cc1 (centres undefined)	–	98.7	–	·	–	–
O=C(CSC1CC(=O)N(CCc2ccccc2)C1=O)Nc1cccc(Cl)c1 (centres undefined)	–	99	–	–	–	–
CCCCc1nnc(NC(=O)CSc2nc(=O)cc(N)n2-c2cccc(C)c2)s1	–	98	–	–	–	–
COc1ccc(CCNC(=O)CSc2ccc3ccccc3c2)cc1OC	–	99	–	–	–	–
COc1ccc(CN=C(C)c2c(C(F)(F)F)[nH]n(-c3nc4ccccc4s3)c2=O)cc1	–	·	–	–	–	–
Cc1nn(-c2ccccc2)c2[nH]c(=O)c(CNCc3ccc4c(c3)OCO4)cc12	–	–	–	–	–	–
O=[N+]([O-])c1ccc(NNS(=O)(=O)c2cc(Cl)ccc2Cl)nc1	–	99.5	–	·	–	·
SMILES	Rin1-Abl PPI inh	ALR H2O2 inh	UBC9 SUMO inh	RBBP9 inhibitor	UBC13 inh	PREPL inhibitor
Cc1cccc(C)c1NC(=O)c1cccc(N2C(=O)C3CCC(C)CC3C2=O)c1 (centres undefined)	–	–	–	·	–	–
Nc1[nH]n(-c2ccccc2)c(=O)c1N=Nc1ccccc1	–	–	–	–	–	–
Cc1ccc2nc(C(Cl)(Cl)Cl)nc(N/N=C/c3ccc([N+](=O)[O-])cc3)c2c1	–	·	·	·	·	·
COc1ccc(C(C2C(=O)CC(C)(C)CC2=O)C2C(=O)CC(C)(C)CC2=O)cc1	–	97	–	–	–	–
Cc1ccc(C(=O)NC(=S)NNC(=O)CCN2CCOCC2)cc1	–	98	–	–	–	–
O=C(c1ccc(=O)[nH]c1)N1CCCc2ccccc21	–	–	–	·	–	–
CCCc1cc(-c2ccc(O)c(OCC)c2)c(C#N)c(N)n1	–	–	–	–	–	–
S=c1nc(NCc2cccc(Cl)c2)c2ccccc2[nH]1	–	·	–	·	–	–
CCOC(=O)Cn1cncc1-c1ccc([N+](=O)[O-])cc1	–	97.3	–	–	–	–
CC1(C)C(=O)N(CCN2CCC(C(=O)c3ccc(F)cc3)CC2)c2ccccc21	–	–	·	·	–	–
CCOC(=O)CNC(=O)c1ccc(Br)s1	–	–	–	–	–	–
COc1cccc(C2C=C(c3ccc(Br)s3)Nc3ncnn32)c1OC (centres undefined)	–	–	–	–	–	–
CCc1nnc(NS(=O)(=O)c2ccc(NC(=O)OC)cc2)s1	–	98	–	–	–	–
Cc1nc(C(F)(F)F)c(C(=O)N/N=C(\N)c2cccnc2)s1	–	–	–	–	–	–
COc1ccc(/C=N/NC(=O)c2ccoc2C)cc1OC	–	·	–	–	–	–
O=c1c2ccccc2nc2n1CCC2	–	–	73	–	–	–
O=C(NCc1ccccc1)c1c(Cl)nc(Cl)c(Cl)c1Cl	–	–	–	·	–	–
CCOC1=C2CN(S(=O)(=O)c3ccc(C)cc3)[C@H](c3ccccc3)C[C@@H]2N(S(=O)(=O)c2ccccc2C)[C@H](c2ccccc2)C1	–	·	·	·	·	·
Cc1[nH]c2ccccc2c1N=Nc1c(C)n(C)n(-c2ccccc2)c1=O	–	99	–	–	–	–
COc1ccc(CCNC(=O)CSc2ccc(NC(C)=O)cc2)cc1OC	–	98	–	·	–	–
N#CC1=C(SCC(=O)Nc2ccc(C(=O)O)cc2)NC(=O)CC1c1ccco1 (centres undefined)	–	98	–	–	–	–
O/N=C/c1ccc2ccccc2n1	–	–	–	–	–	–
CCC1=NNc2cccc3c(OC)ccc1c23	·	–	59	–	–	–
COc1cccc(CNC(=O)c2ccccc2SCC(=O)N2CCCC2)c1	–	–	·	·	–	–
O=C1CC(Nc2ccc(N3CCOCC3)cc2)C(=O)N1C1CCCCC1 (centres undefined)	–	99.5	–	–	–	–
SMILES	Rin1-Abl PPI inh	ALR H2O2 inh	UBC9 SUMO inh	RBBP9 inhibitor	UBC13 inh	PREPL inhibitor
O=C(CNC(=O)c1ccco1)OCC(=O)c1ccc([N+](=O)[O-])cc1	–	99	–	·	–	–
Cn1c(=O)c2[nH]c(N=Nc3ccc(N)cc3N)nc2n(C)c1=O	–	86	–	–	–	–
CCCn1c(NCc2ccc3c(c2)OCO3)nc2ccccc21	–	96	–	–	–	–
O=C1CCCC2=C1C(c1ccc(O)c(O)c1)Nc1ccc3ncccc3c12 (centres undefined)	–	99	–	–	–	–
CC(=O)Nc1ccc(OCC(O)Cn2c3ccccc3c3ccccc32)c(C)c1 (centres undefined)	–	–	–	–	–	45
O=C1NC(C(=O)O)=CC(c2ccc([N+](=O)[O-])cc2)N1 (centres undefined)	–	78	–	–	–	–
